Laboratory results from ChEMBL document CHEMBL3227917, “Structure-activity relationships of dimeric Catharanthus alkaloids. 2. Experimental antitumor activities of N-substituted deacetylvinblastine amide (vindesine) sulfates” (J Med Chem, 1979).

Legend:
[1] = Antitumor activity against mouse Gardner lymphosarcoma allografted in C3H mouse assessed as tumor growth inhibition at 0.10 mg/kg, ip administered daily for 8 to 10 days; type: functional; conditions: route intraperitoneal, read-out: TGI
Summary of the method: (§1)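 Gardner lymphosarcoma in C3H mice; sulfate salts unless noted, given ip daily for 8–10 days, treatment starting 8 days after tumor implantation. Tumor growth inhibition scored as –, 0–25%; +, 26–50%; ++, 51–75%; +++, 76–100%; T, lethal to ≥5 of 10 animals per group. Average of one or more tests.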

[2] = Antitumor activity against mouse Gardner lymphosarcoma allografted in C3H mouse assessed as tumor growth inhibition at 0.20 mg/kg, ip administered daily for 8 to 10 days; type: functional; conditions: route intraperitoneal, read-out: TGI; summary of the method: as §1
Mus musculus [3] = assay: Toxicity in C57BL/6 mouse allografted with mouse B16 cells assessed as animal death at 1.20 mg/kg, ip administered on days 1,5 and 9; type: organism-based; set-up: dose 1.2 mg/kg, route intraperitoneal; conditions: in vivo, 1.2 mg/kg
Summary of the method: (§2)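 B16 melanoma cells (10⁶ inoculum) implanted ip in C57BL/6 mice; groups of 10. Sulfate salts unless noted, given ip on days 1, 5 and 9. Single test. Survival prolongation is expressed as percent versus controls, with survivors counted on day 60. Toxic means deaths of ≥5 of 10 animals before the first control death.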

Mus musculus [4] = assay: Toxicity in C57BL/6 mouse allografted with mouse B16 cells assessed as animal death at 0.60 mg/kg, ip administered on days 1,5 and 9; type: organism-based; set-up: dose 0.6 mg/kg, route intraperitoneal; conditions: in vivo, 0.6 mg/kg; summary of the method: as §2
Mus musculus [5] = assay: Toxicity in C57BL/6 mouse allografted with mouse B16 cells assessed as animal death at 0.90 mg/kg, ip administered on days 1,5 and 9; type: organism-based; set-up: dose 0.9 mg/kg, route intraperitoneal; conditions: in vivo, 0.9 mg/kg; summary of the method: as §2
B16 = assay: Antitumor activity against mouse B16 cells allografted in C57BL/6 mouse assessed as prolongation of host survival at 0.30 mg/kg, ip administered on days 1,5 and 9; type: functional; conditions: route intraperitoneal; summary of the method: as §2
Mus musculus [6] = assay: Toxicity in C3H mouse allografted with mouse Gardner lymphosarcoma assessed as lethality at 0.40 mg/kg, ip administered daily for 8 to 10 days; type: organism-based; set-up: dose 0.4 mg/kg, route intraperitoneal; conditions: in vivo, 0.4 mg/kg
Summary of the method: (§3)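 Tumor-bearing mice given sulfate salts ip daily for 8–10 days; values are the average of one or more tests. Toxic means lethal to ≥5 of 10 animals per group.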

Mus musculus [7] = assay: Toxicity in C3H mouse allografted with mouse Gardner lymphosarcoma assessed as lethality at 0.30 mg/kg, ip administered daily for 8 to 10 days; type: organism-based; set-up: dose 0.3 mg/kg, route intraperitoneal; conditions: in vivo, 0.3 mg/kg; summary of the method: as §3
[8] = Antitumor activity against mouse P1534 cells allografted in DBA2 mouse assessed as tumor growth inhibition at 0.20 mg/kg, ip administered daily for 8 to 10 days; type: functional; conditions: route intraperitoneal, read-out: TGI
Summary of the method: (§4)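 P1534(J) leukemia implanted sc in DBA2 mice; sulfate salts dosed ip daily for 8–10 days. Growth inhibition scored –, 0–25%; +, 26–50%; ++, 51–75%; +++, 76–100%; T, lethal to ≥5 of 10 animals per group. Average of one or more tests.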

CHO [9] = assay: Mitotic arrest in CHO cells assessed as increase in cell accumulation at 0.002 ug/ml; type: functional, Cricetulus griseus
Summary of the method: (§5)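 Chinese hamster ovary cells in tissue culture, scored for mitotic arrest as increase in cells in mitotic arrest over control: +++, 40–50%; ++, 15–40%; +, 10–15%; ±, 7–10%; –, 3–7%. Cytotoxicity noted separately.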

P388/S [10] = assay: Antitumor activity against mouse P388/S cells allografted in CD2F1 mouse assessed as increase in host lifespan at 0.648 mg/kg, ip administered on days 1, 5 and 9; type: functional; conditions: route intraperitoneal
Summary of the method: (§6)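 Groups of eight male CD2F1 mice bearing P388 leukemia, run at NCI. Sulfate salts given ip on days 1, 5 and 9. Read-out is percent increase in lifespan.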

P388/VCR [11] = assay: Antitumor activity against mouse P388/VCR cells allografted in B6D2F1 mouse assessed as increase in host lifespan at 0.60 mg/kg, ip administered on days 1, 5 and 9; type: functional; conditions: dose 0.6 mg/kg; route intraperitoneal
Summary of the method: (§7)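 P388/VCR leukemia in groups of 10 B6D2F1 mice, run at Lilly using the cell strain received from NCI. Sulfate salts given ip on days 1, 5 and 9. Read-out is percent increase in lifespan.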

P388/VCR [12] = assay: Antitumor activity against mouse P388/VCR cells allografted in CD2F1 mouse assessed as increase in host lifespan at 0.648 mg/kg, ip administered on days 1, 5 and 9; type: functional; conditions: route intraperitoneal; summary of the method: as §6
CHO [13] = assay: Mitotic arrest in CHO cells assessed as increase in cell accumulation at 0.02 ug/ml; type: functional, Cricetulus griseus; summary of the method: as §5
[14] = Antitumor activity against mouse P1534 cells allografted in DBA2 mouse assessed as tumor growth inhibition at 0.30 mg/kg, ip administered daily for 8 to 10 days; type: functional; conditions: route intraperitoneal, read-out: TGI; summary of the method: as §4
P388/VCR [15] = assay: Antitumor activity against mouse P388/VCR cells allografted in CD2F1 mouse assessed as increase in host lifespan at 1.08 mg/kg, ip administered on days 1, 5 and 9; type: functional; conditions: route intraperitoneal; summary of the method: as §6
Mus musculus [16] = assay: Toxicity in CD2F1 mouse allografted with mouse P388/VCR cells at 3.00 mg/kg, ip administered on days 1, 5 and 9; type: organism-based; set-up: dose 3 mg/kg, route intraperitoneal; conditions: in vivo
P388/S [17] = assay: Antitumor activity against mouse P388/S cells allografted in CD2F1 mouse assessed as increase in host lifespan at 1.08 mg/kg, ip administered on days 1, 5 and 9; type: functional; conditions: route intraperitoneal; summary of the method: as §6
[18] = Antitumor activity against mouse P1534 cells allografted in DBA2 mouse assessed as tumor growth inhibition at 0.25 mg/kg, ip administered daily for 8 to 10 days; type: functional; conditions: route intraperitoneal, read-out: TGI; summary of the method: as §4
CHO [19] = assay: Mitotic arrest in CHO cells assessed as increase in cell accumulation at 0.2 ug/ml; type: functional, Cricetulus griseus; summary of the method: as §5
P388/VCR [20] = assay: Antitumor activity against mouse P388/VCR cells allografted in B6D2F1 mouse assessed as increase in host lifespan at 0.90 mg/kg, ip administered on days 1, 5 and 9; type: functional; conditions: dose 0.9 mg/kg; route intraperitoneal; summary of the method: as §7
P388/VCR [21] = assay: Antitumor activity against mouse P388/VCR cells allografted in B6D2F1 mouse assessed as increase in host lifespan at 1.20 mg/kg, ip administered on days 1, 5 and 9; type: functional; conditions: dose 1.2 mg/kg; route intraperitoneal; summary of the method: as §7
P388/VCR [22] = assay: Antitumor activity against mouse P388/VCR cells allografted in CD2F1 mouse assessed as increase in host lifespan at 1.80 mg/kg, ip administered on days 1, 5 and 9; type: functional; conditions: dose 1.8 mg/kg; route intraperitoneal
Summary of the method: (§8)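 Groups of eight male CD2F1 mice, tested at the NCI. Compounds were given as sulfate salts, dosed in mg/kg ip on days 1, 5 and 9. Activity was read as percent increase in lifespan against the leukemia line.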

[23] = Antitumor activity against mouse P1534 cells allografted in DBA2 mouse assessed as tumor growth inhibition at 0.40 mg/kg, ip administered daily for 8 to 10 days; type: functional; conditions: route intraperitoneal, read-out: TGI; summary of the method: as §4
[24] = Toxicity in iv dosed mouse assessed as lethality; type: organism-based; conditions: in vivo
Mus musculus [25] = assay: Toxicity in CD2F1 mouse allografted with mouse P388/S cells at 3.00 mg/kg, ip administered on days 1, 5 and 9; type: organism-based; set-up: dose 3 mg/kg, route intraperitoneal; conditions: in vivo
P388/S [26] = assay: Antitumor activity against mouse P388/S cells allografted in CD2F1 mouse assessed as increase in host lifespan at 1.80 mg/kg, ip administered on days 1, 5 and 9; type: functional; conditions: dose 1.8 mg/kg; route intraperitoneal; summary of the method: as §8

For `CC[C@]1(O)C[C@H]2CN(CCc3c([nH]c4ccccc34)[C@@](C(=O)OC)(c3cc4c(cc3OC)N(C)[C@H]3[C@@](O)(C(=O)NCCOC)[C@H](O)[C@]5(CC)C=CCN6CC[C@]43[C@@H]65)C2)C1.O=S(=O)(O)O`, the inhibition in vivo at 0.1 mg/kg [1] was 0%, the inhibition in vivo at 0.2 mg/kg [2] was 0% and the Activity (Mus musculus [3]) was “Toxic”. For the same compound, the Activity (Mus musculus [4]) was “Toxic” and the Activity (Mus musculus [5]) was “Toxic”.

In the case of `CC[C@]1(O)C[C@H]2CN(CCc3c([nH]c4ccccc34)[C@@](C(=O)OC)(c3cc4c(cc3OC)N(C)[C@H]3[C@@](O)(C(=O)NC5CCSC5=O)[C@H](O)[C@]5(CC)C=CCN6CC[C@]43[C@@H]65)C2)C1.O=S(=O)(O)O` (stereo partly specified), the survival at 0.3 mg/kg (B16) is reported as 94%, the inhibition in vivo at 0.1 mg/kg [1] is reported as 0% and the inhibition in vivo at 0.2 mg/kg [2] is reported as 0%. The Activity (Mus musculus [6]) was “Toxic”, the Activity (Mus musculus [4]) was “Toxic” and the Activity (Mus musculus [7]) was “Toxic”. For the same compound, the Activity (Mus musculus [5]) was “Toxic”.

Compound `CC[C@]1(O)C[C@@H]2CN(CCc3c([nH]c4ccccc34)[C@@](C(=O)OC)(c3cc4c(cc3OC)N(C)[C@H]3[C@@](O)(C(=O)OC)[C@H](OC(C)=O)[C@]5(CC)C=CCN6CC[C@]43[C@@H]65)C2)C1.O=S(=O)(O)O` [VINBLASTINE SULFATE] has an inhibition in vivo at 0.2 mg/kg [8] of 0%, an Activity (CHO [9]) of 3% and an Activity (P388/S [10]) of 75%. The Activity (P388/VCR [11]) was 9%, the Activity (P388/VCR [12]) was 17% and the Activity (CHO [13]) was 15%. For the same compound, the inhibition in vivo at 0.3 mg/kg [14] was 0%, the Activity (P388/VCR [15]) was 12% and the Activity (Mus musculus [16]) was “Toxic”. It also gave an Activity (P388/S [17]) of 96%, an inhibition in vivo at 0.25 mg/kg [18] of 0% and an Activity (CHO [19]) of 40%. It also gave an Activity (P388/VCR [20]) of 9%, an Activity (P388/VCR [21]) of 10% and an Activity (P388/VCR [22]) of 17%. The inhibition in vivo at 0.4 mg/kg [23] was 51%, the LD50 [24] was 10 mg/kg and the Activity (Mus musculus [25]) was “Toxic”. It also gave an Activity (P388/S [26]) of 92%.
